Results: ChEMBL document CHEMBL1122848, “5-(Haloalkyl)-2'-deoxyuridines: a novel type of potent antiviral nucleoside analogue” (1985)
In brackets after ≈: the same amount, converted by molar mass.

What was measured:
Mus musculus [1] = assay: In vivo evaluation for the percent survivors in systemic HSV-1 infection of Mice administered through intraperitoneal at a dose 50 mg/kg per day; type: functional
Procedure, shortened: (§1)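 Systemic infection model in hairless (hr/hr) mice weighing 18–20 g, twelve per group. Mice were inoculated i.p. with HSV-1 (Brand) at 2 × 10⁵ PFU/0.2 mL per mouse. Compound was given twice a day i.p. or by oral gavage at the stated daily dose. Read-out was percent survivors.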

Human alphaherpesvirus 2 = assay: Minimum inhibitory concentration against HSV-2.; type: functional
Procedure, shortened: (§2)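 CPE-inhibition assay in HEp-2 cells. Compound was serially diluted 3-fold in E-MEM, then virus (HSV-1 Brand or HSV-2 K979) and a cell suspension in E-MEM plus 15% FCS were added together. Virus input gave 90–100% CPE in infected controls after 3 days. Plates were then fixed and stained, and CPE was scored.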

Mus musculus [2] = assay: In vivo evaluation for the percent survivors in systemic HSV-1 infection of Mice administered through oral route at a dose 50 mg/kg per day; type: functional; procedure, shortened: as §1
Mus musculus [3] = assay: In vivo evaluation for the percent survivors in systemic HSV-1 infection of Mice administered through oral route at a dose 5 mg/kg per day; type: functional; procedure, shortened: as §1
Mus musculus [4] = assay: In vivo evaluation for the percent survivors in systemic HSV-1 infection of Mice administered through intraperitoneal at a dose 100 mg/kg per day; type: functional; procedure, shortened: as §1
Mus musculus [5] = assay: In vivo evaluation for the percent survivors in systemic HSV-1 infection of Mice administered through intraperitoneal at a dose 1 mg/kg per day; type: functional; procedure, shortened: as §1
Mus musculus [6] = assay: In vivo evaluation for the percent survivors in systemic HSV-1 infection of Mice administered through oral route at a dose 25 mg/kg per day; type: functional; procedure, shortened: as §1
Mus musculus [7] = assay: In vivo evaluation for the percent survivors in systemic HSV-1 infection of Mice administered through at a dose 25 mg/kg per day; type: functional; procedure, shortened: as §1
Human alphaherpesvirus 1 = assay: Minimum inhibitory concentration against HSV-1.; type: functional; procedure, shortened: as §2
Mus musculus [8] = assay: In vivo evaluation for the percent survivors in systemic HSV-1 infection of Mice administered through oral route at a dose 2.5 mg/kg per day; type: functional; procedure, shortened: as §1
HEp-2 = assay: Minimum toxic effect against HEp-2 cells.; type: functional, Homo sapiens
Procedure, shortened: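 Uninfected HEp-2 cells were exposed to 3-fold serial dilutions of compound in E-MEM with FCS, run alongside the CPE assay. Cell density was set to reach a monolayer in 1–2 days. Plates were fixed and stained at 3 days. MTC is the lowest concentration causing visible toxic effects.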

Mus musculus [9] = assay: In vivo evaluation for the percent survivors in systemic HSV-1 infection of Mice administered through intraperitoneal at a dose 10 mg/kg per day; type: functional; procedure, shortened: as §1
Mus musculus [10] = assay: In vivo evaluation for the percent survivors in systemic HSV-1 infection of Mice administered through intraperitoneal at a dose 5 mg/kg per day; type: functional; procedure, shortened: as §1
Mus musculus [11] = assay: Effect of delayed treatment on mortality of systemically infected mice at 25 mg/kg per day administered through oral route after 24 hr of start of treatment; type: functional
Procedure, shortened: (§3)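 Hairless (hr/hr) mice, 18–20 g, ten per group, inoculated intraperitoneally with HSV-1 strain Brand at 2 × 10⁵ PFU/0.2 mL per mouse. Dosing was 25 mg/kg per day, given twice daily either intraperitoneally or orally by gavage. Treatment started at 3, 24, 48 or 72 h post-infection. Read-out was percent survivors.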

Mus musculus [12] = assay: Effect of delayed treatment on mortality of systemically infected mice at 25 mg/kg per day administered Intraperitoneally after 24 hr of start of treatment; type: functional; details: route intraperitoneal; procedure, shortened: as §3
Mus musculus [13] = assay: In vivo evaluation for the percent survivors in systemic HSV-1 infection of Mice administered intraperitoneally at a dose 1 mg/kg per day; type: functional; details: route intraperitoneal; procedure, shortened: as §1
Mus musculus [14] = assay: Effect of delayed treatment on mortality of systemically infected mice at 25 mg/kg per day administered Intraperitoneally after 3 hr of start of treatment; type: functional; details: route intraperitoneal; procedure, shortened: as §3
Mus musculus [15] = assay: Effect of delayed treatment on mortality of systemically infected mice at 25 mg/kg per day administered Intraperitoneally after 48 hr of start of treatment; type: functional; details: route intraperitoneal; procedure, shortened: as §3
Mus musculus [16] = assay: In vivo evaluation for the percent survivors in systemic HSV-1 infection of Mice administered intraperitoneally at a dose 10 mg/kg per day; type: functional; details: route intraperitoneal; procedure, shortened: as §1
Mus musculus [17] = assay: Effect of delayed treatment on mortality of systemically infected mice at 25 mg/kg per day administered through oral route after 72 hr of start of treatment; type: functional; procedure, shortened: as §3
Mus musculus [18] = assay: Effect of delayed treatment on mortality of systemically infected mice at 25 mg/kg per day administered through oral route after 48 hr of start of treatment; type: functional; procedure, shortened: as §3
Mus musculus [19] = assay: In vivo evaluation for the percent survivors in systemic HSV-1 infection of Mice administered intraperitoneally at a dose 25 mg/kg per day; type: functional; details: route intraperitoneal; procedure, shortened: as §1
Mus musculus [20] = assay: In vivo evaluation for the percent survivors in systemic HSV-1 infection of Mice administered intraperitoneally at a dose 50 mg/kg per day; type: functional; details: route intraperitoneal; procedure, shortened: as §1
Mus musculus [21] = assay: In vivo evaluation for the percent survivors in systemic HSV-1 infection of Mice administered intraperitoneally at a dose 100 mg/kg per day; type: functional; details: route intraperitoneal; procedure, shortened: as §1
Mus musculus [22] = assay: Effect of delayed treatment on mortality of systemically infected mice at 25 mg/kg per day administered through oral route after 3 hr of start of treatment; type: functional; procedure, shortened: as §3
Mus musculus [23] = assay: Effect of delayed treatment on mortality of systemically infected mice at 25 mg/kg per day administered Intraperitoneally after 72 hr of start of treatment; type: functional; details: route intraperitoneal; procedure, shortened: as §3
Mus musculus [24] = assay: In vivo evaluation for the percent survivors in systemic HSV-1 infection of Mice administered intraperitoneally at a dose 5 mg/kg per day; type: functional; details: route intraperitoneal; procedure, shortened: as §1

Row | SMILES | MIC (Human alphaherpesvirus 2) [µg/mL] | MIC (Human alphaherpesvirus 1) [µg/mL] | MTC (HEp-2) [µg/mL] | also measured
1 | Nc1nc2c(ncn2COCCO)c(=O)[nH]1 [ACYCLOVIR] | 3 (≈ 13.3 µM) | 0.3 (≈ 1.33 µM) | 330 | Survivors (Mus musculus [1]): 100%; Survivors (Mus musculus [2]): 92%; Survivors (Mus musculus [3]): 9%; Survivors (Mus musculus [4]): 91%; Survivors (Mus musculus [5]): 54%; Survivors (Mus musculus [6]): 55%; Survivors (Mus musculus [7]): 100%; Survivors (Mus musculus [8]): 0%; Survivors (Mus musculus [9]): 83%; Survivors (Mus musculus [10]): 75%
2 | O=c1[nH]c(=O)n(C2CC(O)C(CI)O2)cc1CCI (stereo not given) | > 100 | 30 (≈ 61 µM) | 100 | 
3 | O=c1[nH]c(=O)n([C@@H]2C[C@H](O)[C@@H](CO)O2)cc1CCCl | 100 (≈ 344 µM) | 3 (≈ 10.3 µM) | 100 | 
4 | O=c1[nH]c(=O)n(C2CC(O)C(CCl)O2)cc1CCCCl (stereo not given) | > 100 | > 100 | 330 | 
5 | O=c1[nH]c(=O)n([C@H]2C[C@H](O)[C@@H](CO)O2)cc1I [IDOXURIDINE] | 0.3 (≈ 0.847 µM) | 0.3 (≈ 0.847 µM) | 100 | 
6 | O=c1[nH]c(=O)n(C2CC(O)C(CCl)O2)cc1CCCl (stereo not given) | > 100 | 100 (≈ 323 µM) | 330 | 
7 | O=C([O-])P(=O)([O-])[O-].[Na+].[Na+].[Na+] [FOSCARNET SODIUM] | 30 | 10 | 330 | 
8 | O=c1[nH]c(=O)n([C@H]2C[C@H](O)[C@@H](CO)O2)cc1CCBr | 100 (≈ 298 µM) | 3 (≈ 8.95 µM) | 100 | 
9 | O=c1[nH]c(=O)n(C2CC(O)C(CBr)O2)cc1CCBr (stereo not given) | 100 (≈ 251 µM) | 30 (≈ 75.4 µM) | 330 | 
10 | O=c1[nH]c(=O)n([C@H]2C[C@H](O)[C@@H](CO)O2)cc1CCCl | 3 (≈ 10.3 µM) | 0.03 (≈ 0.103 µM) | 330 | Survivors (Mus musculus [11]): 90%; Survivors (Mus musculus [12]): 100%; Survivors (Mus musculus [13]): 75%; Survivors (Mus musculus [14]): 100%; Survivors (Mus musculus [15]): 80%; Survivors (Mus musculus [16]): 91%; Survivors (Mus musculus [17]): 70%; Survivors (Mus musculus [18]): 100%; Survivors (Mus musculus [2]): 100%; Survivors (Mus musculus [19]): 83%; Survivors (Mus musculus [3]): 67%; Survivors (Mus musculus [20]): 92%; Survivors (Mus musculus [6]): 100%; Survivors (Mus musculus [21]): 100%; Survivors (Mus musculus [22]): 80%; Survivors (Mus musculus [23]): 60%; Survivors (Mus musculus [8]): 82%; Survivors (Mus musculus [24]): 92%
11 | O=c1[nH]c(=O)n([C@H]2C[C@H](O)[C@@H](CO)O2)cc1CCCCl | 30 (≈ 98.4 µM) | 0.3 (≈ 0.984 µM) | 100 | 
12 | O=c1[nH]c(=O)n([C@H]2C[C@H](O)[C@@H](CO)O2)cc1CCCO | > 100 | > 100 | 330 | 
13 | O=c1[nH]c(=O)n([C@H]2C[C@H](O)[C@@H](CO)O2)cc1CCO | 100 (≈ 367 µM) | 100 (≈ 367 µM) | 330 | 
14 | Nc1ncnc2c1ncn2[C@@H]1O[C@H](CO)[C@@H](O)[C@@H]1O [VIDARABINE] | 10 (≈ 37.4 µM) | 10 (≈ 37.4 µM) | 100 | 
15 | O=c1[nH]c(=O)n([C@H]2C[C@H](O)[C@@H](CO)O2)cc1/C=C/Br [BRIVUDINE] | 3 (≈ 9.01 µM) | 0.003 (≈ 0.00901 µM) | 100 | Survivors (Mus musculus [1]): 33%; Survivors (Mus musculus [2]): 8%; Survivors (Mus musculus [3]): 0%; Survivors (Mus musculus [4]): 33%; Survivors (Mus musculus [5]): 33%; Survivors (Mus musculus [6]): 0%; Survivors (Mus musculus [7]): 8%; Survivors (Mus musculus [8]): 0%; Survivors (Mus musculus [9]): 18%; Survivors (Mus musculus [10]): 25%
16 | COC(=O)/C=C/c1cn([C@H]2C[C@H](O)[C@@H](CO)O2)c(=O)[nH]c1=O | 30 (≈ 96.1 µM) | 0.3 (≈ 0.961 µM) | 100 | 
17 | O=c1[nH]c(=O)n([C@@H]2C[C@H](O)[C@@H](CO)O2)cc1CCBr | > 100 | 3 (≈ 8.95 µM) | 330 | 
18 | O=c1[nH]c(=O)n([C@H]2C[C@H](O)[C@@H](CO)O2)cc1CCI | 30 (≈ 78.5 µM) | 1 (≈ 2.62 µM) | 330 | 
19 | O=c1nc2c(cn1[C@H]1C[C@H](O)[C@@H](CO)O1)CCO2 | > 100 | > 100 | 330 | 
